Several values for one entry are separate records, joined by “and”; a condition that tells them apart may be missing. Equal values may be shown once.
Tests used:
Assay type in all cases: functional
[1] = test system: Plasmodium berghei; experiment: Antimalarial activity in Plasmodium berghei infected mice (Mus musculus) after subcutaneous 640 mg/kg dose
How it was run: (§1)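 Normal drug-sensitive P. berghei strain in mice. Compound dissolved or suspended in sesame or peanut oil, given parenterally as a single subcutaneous dose 72 h postinfection.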

[2] = test system: Plasmodium berghei; experiment: Antimalarial activity in Plasmodium berghei infected mice (Mus musculus) after subcutaneous 160 mg/kg dose; how it was run: as §1
[3] = test system: Plasmodium berghei; experiment: Antimalarial activity in Plasmodium berghei infected mice (Mus musculus) after 80 mg/kg subcutaneous dose
How it was run: (§2)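 […] in mice infected with a normal drug-sensitive P. berghei strain. Compound dissolved or suspended in sesame or peanut oil, given as a single subcutaneous dose 72 h postinfection.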

[4] = test system: Plasmodium berghei; experiment: Antimalarial activity in Plasmodium berghei infected mice (Mus musculus) after 160 mg/kg subcutaneous dose; how it was run: as §2
[5] = test system: Plasmodium berghei; experiment: Antimalarial activity in Plasmodium berghei infected mice (Mus musculus) after 320 mg/kg subcutaneous dose; how it was run: as §2
[6] = test system: Plasmodium berghei; experiment: Antimalarial activity Plasmodium berghei infected mice (Mus musculus) after 640 mg/kg subcutaneous dose; how it was run: as §2
[7] = test system: Plasmodium berghei; experiment: Antimalarial activity in Plasmodium berghei infected mice (Mus musculus) after 40 mg/kg subcutaneous dose; how it was run: as §2
[8] = test system: Plasmodium berghei; experiment: Antimalarial activity in Plasmodium berghei infected mice (Mus musculus) after subcutaneous 320 mg/kg dose; how it was run: as §1
[9] = test system: Plasmodium berghei; experiment: Antimalarial activity in Plasmodium berghei infected mice (Mus musculus) after 20 mg/kg subcutaneous dose; how it was run: as §2

| Structure (SMILES) | No. of cured mice [1] | No. of cured mice [2] | Delta mean survival time [3] | Delta mean survival time [4] | Delta mean survival time [5] | Delta mean survival time [6] | Delta mean survival time [7] | No. of cured mice [8] | Delta mean survival time [9] | No. of cured mice ([1]; 640 mg/kg) | Delta mean survival time ([6]; 640 mg/kg) |
| --- | --- | --- | --- | --- | --- | --- | --- | --- | --- | --- | --- |
| O=c1c2c(n(O)c3ccc(Cl)cc13)CC(c1cccc(C(F)(F)F)c1)C/C2=N\C1CCN(Cc2ccccc2)CC1 (configuration not stated) | 1 | 2 | 3.8 | 8.6 | 8.4 | 11.1 | 6.8 | – | – | – | – |
| O=C1CC(c2c(Cl)cccc2Cl)Cc2c1c(=O)c1cc(Cl)ccc1n2O (configuration not stated) | 2 | 1 | 5.1 | 5.8 | 23.9 | 11.2 | 1.5 | 3 | 0.7 | – | – |
| O=C1CC(c2cccc(C(F)(F)F)c2)Cc2nc3ccc(Cl)cc3c(O)c21 (configuration not stated) | – | – | 0.3 | 2.3 | 3.3 | 5.3 | – | – | – | – | – |
| N=C1CC(c2cccc(C(F)(F)F)c2)Cc2c1c(=O)c1cc(Cl)ccc1n2O (configuration not stated) | – | – | 3.4 | 3.8 | 7.6 | 8.2 | 1.4 | – | – | – | – |
| CCN(CC)Cc1cccc(/N=C2\CC(c3ccc(Cl)c(Cl)c3)Cc3c2c(=O)c2cc(Cl)ccc2n3O)c1 (configuration not stated) | 4 | 2 | 8 | 10.3 | 22.6 | 42.6 | 6.6 | 4 | 1.6 | – | – |
| CCC1/C(=N\CCCN(C)C)c2c(nc3ccc(Cl)cc3c2O)CC1c1ccc(C(F)(F)F)cc1 (configuration not stated) | – | – | 5.3 | – | 10 | – | 3.3 | 2 | 0.3 | 4 and 3 | 6.7 and 10.2 |
| O=C1CC(c2cccc(Br)c2)Cc2c1c(=O)c1cc(Cl)ccc1n2O (configuration not stated) | 4 | 1 | 5.9 | 9.2 | 10.7 | 7.9 | 2.5 | 1 | 0.1 | – | – |
| O=C1CC(c2cccc3ccccc23)Cc2c1c(=O)c1cc(Cl)ccc1n2O (configuration not stated) | 4 | – | 2.3 | 6.9 | 5.7 | 13.7 | – | 2 | – | – | – |
| CSCCC/N=C1\CC(c2ccc(Cl)c(Cl)c2)Cc2c1c(=O)c1cc(Cl)ccc1n2O (configuration not stated) | 1 | – | – | 1.7 | 4.1 | 3.7 | – | – | – | – | – |
| O=C1CC(c2ccc(Cl)c(Cl)c2)Cc2c1c(=O)c1ccccc1n2O (configuration not stated) | 2 | – | 3.1 | 5.1 | 7.7 | 12.6 | – | 1 | – | – | – |
| O=C1CC(c2ccccn2)Cc2nc3ccc(Cl)cc3c(O)c21 (configuration not stated) | – | – | 1.1 | 2.4 | 7.3 | 4.4 | – | – | – | – | – |
| COc1cc(C2C/C(=N\CCCN(C)C)c3c(n(O)c4ccc(Cl)cc4c3=O)C2)cc(OC)c1OC (configuration not stated) | – | – | – | 1 | 4 | 4.3 | – | – | – | – | – |
| COc1ccc(C2C/C(=N\CCCN(C)C)c3c(n(O)c4ccc(Cl)cc4c3=O)C2)cc1 (configuration not stated) | 3 | – | 0.1 | 0.7 | 6.5 | 8.4 | – | – | – | – | – |
| CN(C)CCC/N=C1\CC(c2ccncc2)Cc2nc3ccc(Cl)cc3c(O)c21 (configuration not stated) | – | – | 1.3 | 1.3 | 2.5 | 4.3 | 0.1 | – | 0.7 | – | – |
| COc1ccc2nc3c(c(O)c2c1)C(=O)CC(c1ccc(C(F)(F)F)cc1)C3 (configuration not stated) | – | – | 0.1 | 2.9 | 2.3 | 4.4 | -0.3 | – | – | – | – |
| O=C1CC(C2CCCCC2)Cc2c1c(=O)c1cc(Cl)ccc1n2O (configuration not stated) | 1 | – | 2.5 | 2.9 | 6.5 | 12.7 | – | – | – | – | – |
| Cc1ccc(C2C/C(=N\CCCN(C)C)c3c(nc4ccc(Cl)cc4c3O)C2)cc1 (configuration not stated) | 2 | – | 1.4 | 6.6 | 6.5 | 9.8 | 0.8 | 2 | – | – | – |
| C/N=C1\CC(c2ccc(Cl)c(Cl)c2)Cc2c1c(=O)c1cc(Cl)ccc1n2O (configuration not stated) | 3 | – | 3.3 | 6.4 | 10.7 | 10.8 | – | – | – | – | – |
| O=C1CC(c2ccc(Cl)c(Cl)c2)Cc2nc3ccc(Cl)cc3c(O)c21 (configuration not stated) | 2 | 1 | 2.1 | 7.7 | 10.2 | 11.2 | – | 1 | – | – | – |
| COc1cc(C2CC(=O)c3c(n(O)c4ccc(Cl)cc4c3=O)C2)cc(OC)c1OC (configuration not stated) | – | – | 1.3 | 1.8 | 2.7 | 7 | – | – | – | – | – |
| Cc1ccc(C2C/C(=N\CCCN(C)C)c3c(n(O)c4ccc(Cl)cc4c3=O)C2)cc1 (configuration not stated) | 4 | – | 1.8 | 3 | 6 | 1 | 0.2 | 2 | – | – | – |
| COc1ccc(C2CC(=O)c3c(n(O)c4ccc(Cl)cc4c3=O)C2)cc1 (configuration not stated) | – | – | 1.2 | 1.4 | 4.6 | 5.7 | 0.6 | – | 0.6 | – | – |
| CCN(CC)CCO/N=C1\CC(c2ccc(Cl)c(Cl)c2)Cc2c1c(=O)c1cc(Cl)ccc1n2O (configuration not stated) | – | – | 0.9 | 2.1 | 3.7 | 8.7 | – | – | – | – | – |
| CN(C)CCC/N=C1\CC(c2ccc([N+](=O)[O-])cc2)Cc2nc3ccc(Cl)cc3c(O)c21 (configuration not stated) | 1 | – | 3 | 8.6 | 11.6 | 11.8 | 1 | – | 0.4 | – | – |
| CCN(CC)CC/N=C1\CC(c2cc(OC)c(OC)c(OC)c2)Cc2c1c(=O)c1cc(Cl)ccc1n2O (configuration not stated) | – | – | – | 1.2 | 5 | 6 | 0.8 | – | – | – | – |
| O=C1CC(c2cccc(C(F)(F)F)c2)Cc2c1c(=O)c1cc(Cl)ccc1n2[O-].[Na+] (configuration not stated) | 5 | – | 10 | 13.8 | 16 | – | 7.8 | 3 | 6.4 | – | – |
